High-throughput results as filed in PubChem BioAssay.
The list is not random: actives were taken first. Their share in the collection is about 4.4%.
Calb FLC: C. albicans growth modulation with fluconazole; C. albicans CaCi-2 (fluconazole-resistant clinical isolate) + fluconazole, Alamar Blue growth, 48 h; growth inhibition, % (concentration not given with the values); hit rate 0.57% among 300,000; AID 1979;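 active means growth inhibition above about 58% in most replicates, limit read from the data, passing the limit was not always enough; inconclusive means exactly half the replicates above a set limit; inactive means most replicates below a set limit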;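 further: all wells also contain fluconazole at 8 µg/ml as a sub-toxic cotreatment; 0% = median of DMSO wells and 100% = median of geldanamycin control wells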
HIF act: HIF pathway transcriptional activation. U2OS HRE-luciferase reporter, luminescence; normalized: DMSO 0%, desferrioxamine 100%. hit rate 0.32% among 300,000. AID 1910. activation, % at 7.5 µM (by protocol);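 active means mean activation of at least 10% of the iron chelator positive control signal, with at least half of replicates also reaching 10%; inconclusive means mean and replicate majority disagree about reaching 10%; inactive means mean and most replicates under 10%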
HSF1 inhib: HSF1 inhibition; activity change, negative = inhibition, % at 7.5 µM (by protocol); hit rate 0.77% among 300,000; NIH3T3-HGL HSE-luciferase, MG132-induced, luminescence 8 h; hits give low values;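 active means more than half of replicate wells show activity change below -50%, luminescence cut by over half; inconclusive means some wells, but at most half, below -50%; inactive means no replicate well below -50%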;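 further: luciferase reports HSF-1 transcriptional activity via heat shock element; 0% = median of DMSO wells and -100% = zero luminescence signal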
HSF1 activator: increases HSF-1 driven luciferase reporter signal. NIH3T3-HGL HSF-1 luciferase reporter, MG132, 8 h; 100% = twice DMSO control signal. activation, % at 9 µM. hit rate 1.7% among 300,000. AID 504408;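 active means mean replicate activation of at least 50% with a set share of replicates each reaching 50%; inconclusive means only one of those two conditions met; inactive means mean below 50% and too few replicates reaching it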;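 further: 0% = median of the neutral control wells and 100% = twice that signal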
T cruzi repl: blocks replication of Trypanosoma cruzi | inhibition, % (no concentration beside the values) | AID 1885 | T. cruzi beta-gal in NIH3T3, luminescence, 90 h | hit rate 1.4% among 300,000;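 active means mean inhibition across valid replicates above about 55%, limit read from the data; inconclusive means mean below that limit but half or more replicates reach it; inactive means mean below it, under half of replicates reach it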;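 further: signal also drops with host cell toxicity which is not excluded here; 0% = plate median of DMSO wells and 100% = zero luminescence signal; higher percent means less beta-gal luminescence so fewer parasites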
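System – NIH/3T3 host cells with β-galactosidase reporter T. cruzi · Doses – single 50 nL compound addition per well in DMSO · Reagent – 5000 T. cruzi trypomastigotes/well · Medium – Low-serum DMEM with 2% FBS · Timing – ≥90 h infection period, 3 h prior cell attachment · Evaluation – parasite load inhibition, % · Technique – GalScreen luminescence, 60 min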
* = called active by the depositor; ? = inconclusive; . = no result shown.

SMILES	Calb FLC	HIF act	HSF1 inhib	HSF1 activator	T cruzi repl
CN1C(=O)C(=Cc2sc(=O)n(-c3ccccc3)c2N2CCCCC2)C(=O)N(C)C1=O	6	-28	27	67*	-5
O=[N+]([O-])c1ccc(CNCCc2ccccc2)cc1	-2	2	-4	0	59*
CCOc1ccc(-n2c(-c3ccoc3)nc3ccccc3c2=O)cc1	-13	0	2	10	8
Oc1ccccc1C1NCc2ccccc2-n2cccc21 (stereo not drawn)	10	-1	-2	37	8
CNC(=S)N1CCn2cccc2C1c1cccnc1 (stereo not drawn)	-4	0	-2	-1	36
CCN(CC)CCNCc1nc2ccccc2c(=O)n1-c1ccc(F)cc1	?	60*	1	-2	-4
O=C(N/N=C1/CN2CCC1CC2)c1cc2ccccc2cc1O	32	0	6	12	-20
Cc1ccccc1N1CCN(Cc2ccc3c(c2)OCO3)CC1	-3	0	-4	4	2
O=c1[nH]c(O)c(N=Nc2ccc3c(c2)OCCO3)c(=O)[nH]1	14	-1	-62*	-67	6
O=c1[nH]c(=S)[nH]c(O)c1N=Nc1ccc2c(c1)OCCO2	-5	0	46	73*	-9
Nc1ncn[nH]1	6	-1	-2	-9	-2
O=[N+]([O-])c1cc(Cl)c(O)c(-[n+]2c(-c3ccccc3)cc(-c3ccccc3)cc2-c2ccccc2)c1	-2	-1	9	18	24
CC(C)OCC(O)CN1CC2C[C@@H](C1)Cn1c2cccc1=O (stereo partly drawn)	-7	-1	-13	2	0
Cc1ccc(N=C(/N=C(\N)N[N+](=O)[O-])Nc2ccc(C)cc2)cc1	6	0	-3	26	4
Cc1ccc(-n2c(CNCc3ccc(F)cc3)nc3ccccc3c2=O)cc1	-1	0	7	-7	20
CC(=O)O[C@@]12CO[C@@H]1C[C@@H](O)[C@@]1(C)C(=O)[C@H](O)C3=C(C)[C@@H](OC(=O)[C@H](O)[C@@H](NC(=O)c4ccccc4)c4ccccc4)C[C@@](O)([C@@H](OC(=O)c4ccccc4)C12)C3(C)C (stereo partly drawn)	-3	0	-13	-26	71*
CCCCn1c(O)c(C(C)=NCCCN(C)C)c(=O)[nH]c1=O	8	0	-1	12	45
COc1cccc(OCc2cc(C(=O)N3C[C@H]4C[C@@H](C3)c3cccc(=O)n3C4)no2)c1	1	2	43	73*	-18
O=C(NC1CONC1=O)OCC(Cl)(Cl)Cl (stereo not drawn)	-4	0	-5	6	-1
O=c1[nH]c(=S)[nH]c(O)c1N=Nc1ccc2c(c1)OCO2	19	0	-4	-8	-25
Cc1nc2ccccc2c(=O)n1-c1ccncc1	0	0	-4	-5	-3
CN1CCc2nc3sc(C#N)c(N)c3c(-c3cccs3)c2C1	-7	0	-4	-4	67*
CCCCn1c(O)c(C(CC)=NCCCN(C)C)c(=O)[nH]c1=O	-14	0	-4	-7	57*
CCC(C)C(=O)N[C@@H](c1ccccc1)[C@@H](O)C(=O)O[C@H]1C[C@@]2(O)[C@@H](OC(=O)c3ccccc3)C3[C@](C)(C(=O)[C@H](OC(C)=O)C(=C1C)C2(C)C)[C@@H](O)C[C@H]1OC[C@@]31OC(C)=O (stereo partly drawn)	2	0	-4	-20	57*
CCC1(CC)C(=O)N(Cc2ccccc2)C(=O)N(Cc2ccccc2)C1=O	2	0	-13	-27	61*
SMILES	Calb FLC	HIF act	HSF1 inhib	HSF1 activator	T cruzi repl
CSc1ncc(/C=C2/C(=O)NC(=O)N(c3ccc(C)cc3)C2=O)cn1	10	0	-6	30	-2
CCCCNC(=S)N1CCn2cccc2C1c1cccnc1 (stereo not drawn)	9	0	8	2	65*
CCCCn1c(C)c(C(=O)OCC)c2c(CN3CCCC3)c(O)ccc21	-13	-2	1	7	33
O=C(CSC1c2ccccc2-c2ccccc21)N/N=C/c1ccc(C(=O)O)cc1	-16	0	-6	14	-24
Clc1ccc(NC2=NCCCS2)cc1Cl	-18	0	8	12	55*
CN1C(=O)C(=Cc2cc([N+](=O)[O-])ccc2N2CCCCC2)C(=O)N(C)C1=O	-13	0	-1	5	13
CN1CCN(Cc2ccc3ccccc3c2)CC1	1	3	-6	7	43
Cn1c(NN=O)nc2ccccc21	82	66*	-36	-33	55*
CCOc1ccc(-c2c(C)n(-c3ccc(OCC)cc3)c3[n+]2CCCCC3)cc1	87*	2	-9	0	46
CCCCCn1c(=O)c(C(=O)NCc2ccncc2)c(O)c2ccccc21	84*	1	6	11	44
COC(=O)C1=C(C(=O)OC)C2OC1c1cc3ccccc3cc12	.	.	59*	59*	.
Cc1nc2ccccc2c(=O)n1/N=C/c1cc(Br)cc(Br)c1O	7	181*	-11	-4	-11
COc1ccc(C[C@H]2NC[C@H](O)[C@H]2OC(C)=O)cc1	.	-4	-75*	-77	44
C=Cn1c(P(=S)(N2CCOCC2)N2CCOCC2)cc2c1CCCC2	39	-1	9	2	2
O=C(NCC(c1cccnc1)N1CCN(c2ccccc2F)CC1)Oc1ccccc1 (stereo not drawn)	1	0	2	3	65*
CC(=O)OC1(c2ccccc2)CCN(C)C2CCCCC21 (stereo not drawn)	5	0	-52*	-62	-5
CCOC(=O)N(CC)c1ccc(C(O)(C(=O)OC)C(F)(F)F)cc1 (stereo not drawn)	-5	0	2	-6	-12
Fc1ccccc1N1CCN(Cc2c(F)cccc2F)CC1	42	0	-7	-3	6
